From ChEMBL document CHEMBL1122207, “Antitumor agents. 2. Bisguanylhydrazones of anthracene-9,10-dicarboxaldehydes” (1982)

Legend:
Assay type in all cases: functional
Mus musculus [1] = assay: Percent increase in median life span of BDF1 mice with B-16 melanoma at dose 3.1 mg/kg administered intraperitoneally; details: BDF1, B16, ip, route intraperitoneal
Summary of the method: (§1)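 BDF1 mice were implanted ip with a homogenate from 0.05 g of B-16 melanoma. Ip dosing ran on days 1-9, starting 24 h after implant, in dose-response studies following NCI protocols. The read-out was percent increase in life span (ILS). T/C ≥125% was taken as significant.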

Mus musculus [2] = assay: Percent increase in median life span of BDF1 mice with P-388 leukemia at dose 160 mg/kg administered intraperitoneally; details: BDF1, P388, ip, route intraperitoneal
Mus musculus [3] = species on record: Mus musculus; assay: Anticancer activity measured as the number of survivors of the total treated mice with P-388 leukemia at 30 days.
Summary of the method: (§2)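 BDF1 or CDF1 mice given 10^6 ascitic P-388 leukemia cells ip, then treated ip on days 1, 5 and 9. Cures are survivors over total treated at 30 days.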

Mus musculus [4] = species on record: Mus musculus; assay: Number of survivors of the total treated mice with B-16 melanoma, at 60 days.
Summary of the method: (§3)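 BDF1 mice were implanted ip with a homogenate from 0.05 g of B-16 melanoma and dosed ip on days 1-9. Cures are survivors over total at 60 days.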

Mus musculus [5] = assay: Percent increase in median life span of BDF1 mice with P-388 leukemia at dose 225 mg/kg administered intraperitoneally; details: BDF1, P388, ip, route intraperitoneal
Mus musculus [6] = species on record: Mus musculus; assay: Cures is the number of survivors of the total treated mice (6) with P-388 leukemia, at 30 days.; summary of the method: as §2
Mus musculus [7] = species on record: Mus musculus; assay: Cures is the number of survivors of the total treated mice (8) with Colon 26, at 60 days.
Mus musculus [8] = species on record: Mus musculus; assay: Cures is the number of survivors of the total treated animals (12 mice) with P-388 leukemia, at 30 days.; summary of the method: as §2
Mus musculus [9] = assay: Percent increase in median life span of BDF1 mice with Colon 26 at dose 12.5 mg/kg administered intraperitoneally; 1, 5, 9 days of ip treatment relative to tumor inoculation; details: BDF1, Colon 26, ip, 216 h, route intraperitoneal
Mus musculus [10] = assay: Percent increase in median life span of BDF1 mice with B-16 melanoma at dose 6 mg/kg administered intraperitoneally; range 100-167; 1-9 days of ip treatment relative to tumor inoculation; details: BDF1, B16, ip, route intraperitoneal; summary of the method: as §1
Mus musculus [11] = species on record: Mus musculus; assay: Cures is the number of survivors of the total treated mice (20) with B-16 melanoma, at 60 days.; summary of the method: as §3
Mus musculus [12] = assay: Percent increase in median life span of BDF1 mice with P-388 leukemia at dose 50 mg/kg administered intraperitoneally; range 25-91%; range 25-91%, 1, 5, 9 days of ip treatment relative to tumor inoculation; details: BDF1, P388, ip, 216 h, route intraperitoneal
Summary of the method: (§4)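 BDF1 or CDF1 mice given 10^6 ascitic leukemia cells ip, then dosed ip on days 1, 5 and 9. Read-out is percent increase in life span versus untreated controls. Cures were scored as survivors/total at 30 days; when cures reached 50% or more, the run was extended until a specific ILS could be calculated. T/C ≥125% counted as significant.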

Mus musculus [13] = assay: Percent increase in median life span of BDF1 mice with advanced L-1210 leukemia administered intraperitoneally; treatment day +2 ip
Mus musculus [14] = assay: Percent increase in median life span of BDF1 mice with advanced P-388 leukemia at dose 25 mg/kg administered intraperitoneally; 4, 8, 12 days of ip treatment relative to tumor inoculation; details: P388, ip, 288 h, route intraperitoneal
Mus musculus [15] = assay: Percent increase in median life span of BDF1 mice with B-16 melanoma at dose 25 mg/kg administered intraperitoneally; 1-9 days of ip treatment relative to tumor inoculation; details: BDF1, B16, ip, route intraperitoneal; summary of the method: as §1
Mus musculus [16] = assay: Percent increase in median life span of BDF1 mice with advanced L-1210 leukemia at dose 200 mg/kg administered intraperitoneally; treatment day +2 iv; details: L1210
Mus musculus [17] = species on record: Mus musculus; assay: Cures is the number of survivors of the total treated mice (10) with B-16 melanoma, at 60 days.; summary of the method: as §3
Mus musculus [18] = assay: Percent increase in median life span of BDF1 mice with madison lung 109 leukemia administered intraperitoneally
Mus musculus [19] = assay: Percent increase in median life span of BDF1 mice with P-388 leukemia at dose 100 mg/kg administered intraperitoneally; 1, 5, 9 days of ip treatment relative to tumor inoculation; details: BDF1, P388, ip, 216 h, route intraperitoneal; summary of the method: as §4
Mus musculus [20] = assay: Percent tumor inhibition at non-lethal dose was determined in BDF1 mice with madison lung 109 leukemia; 1, 5, 9 days of sc treatment relative to tumor inoculation
Mus musculus [21] = assay: Percent increase in median life span of BDF1 mice with Colon 26 at dose 25 mg/kg administered intraperitoneally; 1, 5, 9 days of ip treatment relative to tumor inoculation; details: BDF1, Colon 26, ip, 216 h, route intraperitoneal
Mus musculus [22] = species on record: Mus musculus; assay: Cures is the number of survivors of the total treated mice (6) with advanced L-1210 leukemia, at 30 days.
Summary of the method: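 Advanced L-1210 leukemia, with ip treatment on days 5, 9 and 13 relative to tumor inoculation.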

Mus musculus [23] = assay: Percent increase in median life span of BDF1 mice with B-16 melanoma at dose 6.2 mg/kg administered intraperitoneally; 1-9 days of ip treatment relative to tumor inoculation; details: BDF1, B16, ip, route intraperitoneal; summary of the method: as §1
Mus musculus [24] = species on record: Mus musculus; assay: Cures is the number of survivors of the total treated animals(12 mice) with P-388 leukemia, at 30 days.; summary of the method: as §2
Mus musculus [25] = assay: Percent increase in median life span of BDF1 mice with P-388 leukemia at dose 12.5 mg/kg administered intraperitoneally; Range is 100-120% 1, 5, 9 days of ip treatment relative to tumor inoculation; details: BDF1, P388, ip, 216 h, route intraperitoneal; summary of the method: as §4
Mus musculus [26] = assay: Percent increase in median life span of BDF1 mice with advanced L-1210 leukemia at dose 12.5 mg/kg administered intraperitoneally; treatment day +2 iv; details: L1210
Mus musculus [27] = assay: Percent increase in median life span of BDF1 mice with B-16 melanoma at dose 1.5 mg/kg administered intraperitoneally; details: BDF1, B16, ip, route intraperitoneal; summary of the method: as §1
Mus musculus [28] = assay: Percent increase in median life span of BDF1 mice with P-388 leukemia at dose 12.5 mg/kg administered intraperitoneally; details: BDF1, P388, ip, route intraperitoneal
Mus musculus [29] = species on record: Mus musculus; assay: Cures is the number of survivors of the total treated mice (9) with P-388 leukemia, at 30 days.; summary of the method: as §2
Mus musculus [30] = species on record: Mus musculus; assay: Cures is the number of survivors of the total treated mice (10) with Colon 26, at 60 days.
Mus musculus [31] = assay: Percent increase in median life span of BDF1 mice with Colon 26 at dose 6.2 mg/kg administered intraperitoneally; 1, 5, 9 days of ip treatment relative to tumor inoculation; details: BDF1, Colon 26, ip, 216 h, route intraperitoneal
Mus musculus [32] = species on record: Mus musculus; assay: Cures is the number of survivors of the total treated mice (6) with L-1210 leukemia, at 30 days.
Mus musculus [33] = species on record: Mus musculus; assay: Cures is the number of survivors of the total treated mice (10) with advanced B-16 melanoma, at 30 days.
Mus musculus [34] = assay: Percent increase in median life span of BDF1 mice with B-16 melanoma at dose 6.25 mg/kg administered intraperitoneally; 1-9 days of ip treatment relative to tumor inoculation; details: BDF1, B16, ip, route intraperitoneal; summary of the method: as §1
Mus musculus [35] = species on record: Mus musculus; assay: Cures is the number of survivors of the total treated mice (12) with P-388 leukemia, at 30 days.; summary of the method: as §2
Mus musculus [36] = assay: Percent increase in median life span of BDF1 mice with P-388 leukemia at dose 12.5 mg/kg administered intraperitoneally; range 90-100%; range 90-100%, 1, 5, 9 days of ip treatment relative to tumor inoculation; details: BDF1, P388, ip, 216 h, route intraperitoneal; summary of the method: as §4
Mus musculus [37] = assay: Percent increase in median life span of BDF1 mice with advanced B-16 melanoma at dose 12.5 mg/kg administered intraperitoneally; 5, 9, 13 days of ip treatment relative to tumor inoculation; details: BDF1, B16, ip, 312 h, route intraperitoneal
Mus musculus [38] = assay: Percent increase in median life span of BDF1 mice with L-1210 leukemia at dose 3.1 mg/kg administered intraperitoneally; 1, 5, 9 days of ip treatment relative to tumor inoculation; details: BDF1, L1210, ip, 216 h, route intraperitoneal; summary of the method: as §4
Mus musculus [39] = assay: Percent increase in median life span of BDF1 mice with B-16 melanoma at dose 0.8 mg/kg administered intraperitoneally; details: BDF1, B16, ip, route intraperitoneal; summary of the method: as §1
Mus musculus [40] = assay: Percent increase in median life span of BDF1 mice with P-388 leukemia at dose 5 mg/kg administered intraperitoneally; details: BDF1, P388, ip, route intraperitoneal
Mus musculus [41] = species on record: Mus musculus; assay: Cures is the number of survivors of the total treated mice (6) with P-388 leukemia, at 60 days.

## Cc1cc2c(/C=N/NC3=NCCN3)c3ccccc3c(/C=N/NC3=NCCN3)c2cc1C.Cl.Cl
Mus musculus [1]
  ILS at 3.1 mg/kg: 76%
Mus musculus [2]
  ILS at 160 mg/kg: 77%
Mus musculus [3]
  Cures: 0
Mus musculus [4]
  Cures: 0

## C(=N\NC1=NCCN1)/C1c2ccccc2C(/C=N/NC2=NCCN2)c2cc3ccccc3cc21 (stereo not drawn)
Mus musculus [5]
  ILS at 225 mg/kg: 105%

## Cl.Cl.N=C(NCc1ccco1)N/N=C/c1c2ccccc2c(/C=N/NC(=N)NCc2ccco2)c2ccccc12
Mus musculus [6]
  Cures: 0
Mus musculus [7]
  Cures: 0
Mus musculus [8]
  Cures: 0
Mus musculus [9]
  ILS at 12.5 mg/kg: 109%
Mus musculus [10]
  ILS at 6 mg/kg: 167%
Mus musculus [11]
  Cures: 6
Mus musculus [12]
  ILS at 50 mg/kg: 91%
Mus musculus [13]
  ILS: <25%
Mus musculus [14]
  ILS at 25 mg/kg: 56%

## CC1(C)CN=C(N/N=C/c2c3ccccc3c(/C=N/NC3=NCC(C)(C)CN3)c3ccccc23)NC1.Cl.Cl
Mus musculus [15]
  ILS at 25 mg/kg: 143%
Mus musculus [16]
  ILS at 200 mg/kg: 29%
Mus musculus [17]
  Cures: 4
Mus musculus [7]
  Cures: 0
Mus musculus [18]
  ILS: <25%
Mus musculus [19]
  ILS at 100 mg/kg: 205%
Mus musculus [20]
  Inhibition: 31%
Mus musculus [21]
  ILS at 25 mg/kg: 153%
Mus musculus [14]
  ILS at 25 mg/kg: 88%
Mus musculus [22]
  Cures: 0

## CC1(C)CNC(N/N=C/c2c3ccccc3c(/C=N/NC3=NCC(C)(C)N3)c3ccccc23)=N1.Cl.Cl
Mus musculus [17]
  Cures: 5
Mus musculus [23]
  ILS at 6.2 mg/kg: > 248%
Mus musculus [24]
  Cures: 0
Mus musculus [25]
  ILS at 12.5 mg/kg: 100%
Mus musculus [26]
  ILS at 12.5 mg/kg: 28%
Mus musculus [22]
  Cures: 0

## C(=N\NC1=NCC2(CC2)CN1)/c1c2ccccc2c(/C=N/NC2=NCC3(CC3)CN2)c2ccccc12.Cl.Cl
Mus musculus [17]
  Cures: 4
Mus musculus [27]
  ILS at 1.5 mg/kg: 127%
Mus musculus [28]
  ILS at 12.5 mg/kg: 100%
Mus musculus [29]
  Cures: 1

## Cl.Cl.Clc1ccc2c(/C=N/NC3=NCCN3)c3ccccc3c(/C=N/NC3=NCCN3)c2c1
Mus musculus [30]
  Cures: 1
Mus musculus [17]
  Cures: 4
Mus musculus [31]
  ILS at 6.2 mg/kg: 100%
Mus musculus [32]
  Cures: 0
Mus musculus [33]
  Cures: 0
Mus musculus [34]
  ILS at 6.25 mg/kg: 206%
Mus musculus [35]
  Cures: 2
Mus musculus [36]
  ILS at 12.5 mg/kg: 95%
Mus musculus [37]
  ILS at 12.5 mg/kg: 32%
Mus musculus [38]
  ILS at 3.1 mg/kg: 37%

## COc1cccc2c1C(=O)c1c(O)c3c(c(O)c1C2=O)C[C@@](O)(C(=O)CO)C[C@@H]3O[C@H]1C[C@H](N)[C@H](O)[C@H](C)O1 [DOXORUBICIN]
Mus musculus [39]
  ILS at 0.8 mg/kg: 275%
Mus musculus [40]
  ILS at 5 mg/kg: 159%
Mus musculus [11]
  Cures: 18
Mus musculus [41]
  Cures: 1
